Assay results published in ChEMBL document CHEMBL1157829, “2-imino-thiazolidin-4-one derivatives as potent, orally active S1P1 receptor agonists” (J Med Chem, 2010).
Activity calls are given as the source filed them. The rule behind the calls is not given here.

Assays:
[1] = target: T1, Sphingosine 1-phosphate receptor 4 (Homo sapiens, UniProt O95977); experiment: Agonist activity at human recombinant S1P4 receptor expressed in CHO cells by GTPgammaS binding assay; format: functional, cell-based
T1 sequence (O95977 whole entry): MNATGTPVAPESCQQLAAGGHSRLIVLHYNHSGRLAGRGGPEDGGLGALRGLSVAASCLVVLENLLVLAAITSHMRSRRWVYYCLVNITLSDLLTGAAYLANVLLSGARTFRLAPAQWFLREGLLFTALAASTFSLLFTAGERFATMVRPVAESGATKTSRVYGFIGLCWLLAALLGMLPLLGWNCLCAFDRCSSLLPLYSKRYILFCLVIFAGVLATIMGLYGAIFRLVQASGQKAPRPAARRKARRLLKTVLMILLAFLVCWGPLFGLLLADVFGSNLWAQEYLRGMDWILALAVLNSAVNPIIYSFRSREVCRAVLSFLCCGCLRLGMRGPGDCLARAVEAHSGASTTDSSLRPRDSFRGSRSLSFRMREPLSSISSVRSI

[2] = target: T2, Sphingosine 1-phosphate receptor 1 (Homo sapiens, UniProt P21453); experiment: Agonist activity at human recombinant S1P1 receptor expressed in CHO cells by GTPgammaS binding assay; format: functional, cell-based
[3] = Clearance in Beagle dog at 3 mg/kg, po and 0.3 mg/kg, iv; format: ADME, organism-based, Canis lupus familiaris; settings: in vivo
In short: (§1)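 Fed male beagle dogs (n = 3) were dosed at 3 mg/kg orally and 0.3 mg/kg intravenously. Plasma exposure was measured to derive bioavailability, Cmax, half-life, clearance and Vss.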

[4] = target: T3, Sphingosine 1-phosphate receptor 2 (Homo sapiens, UniProt O95136); experiment: Agonist activity at human recombinant S1P2 receptor expressed in HEK cells by GTPgammaS binding assay; format: functional, HEK293
[5] = target: T1, Sphingosine 1-phosphate receptor 4; experiment: Displacement of [33P]S1P from human recombinant S1P4 receptor expressed in CHO cells by scintillation counting; format: cell-based
[6] = Intrinsic clearance in human liver microsomes at 1 uM by LC-MS/MS analysis measured per mg of protein; format: ADME, Microsome
[7] = target: T4, Sphingosine 1-phosphate receptor 5 (Homo sapiens, UniProt Q9H228); experiment: Agonist activity at human recombinant S1P5 receptor expressed in CHO cells at 10 uM by GTPgammaS binding assay relative to S1P; format: functional, cell-based
In short: (§2)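 In the same CHO-membrane 35S-GTPγS binding assay with human receptor, maximal activity at 10 uM compound was expressed as a percentage of the effect induced by S1P.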

[8] = Bioavailability in Wistar rat at 3 mg/kg, po and 0.3 mg/kg, iv; format: ADME, organism-based; settings: in vivo
In short: (§3)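 Male Wistar rats (n = 3) were dosed at 3 mg/kg orally and 0.3 mg/kg intravenously. Plasma pharmacokinetic parameters were derived from these runs.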

Rattus norvegicus [9] = experiment: Immunomodulatory activity in normotensive Wistar rat assessed as change in circulating lymphocytes count at 10 mg/kg, po after 3 hrs relative to control; format: functional
In short: (§4)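 Normotensive male Wistar rats were housed on a 12 h light/dark cycle with free chow and water. Compound was dissolved in DMSO and added to 7.5% aqueous gelatin (final 5% DMSO), then given by gavage at 10 mg/kg (n = 6). Vehicle was 95% gelatin (7.5%)/5% DMSO (n = 30). Blood was taken before dosing and at 3, 6 and 24 h and counted by hematology analyzer. Counts are % change from t = 0 h ± SEM.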

[10] = Intrinsic clearance in rat hepatocytes at 1 uM by LC-MS/MS analysis measured per million cells; format: ADME, cell-based, Liver, Hepatocyte
[11] = Half life in Wistar rat at 3 mg/kg, po and 0.3 mg/kg, iv; format: ADME, organism-based; settings: in vivo; in short: as §3
[12] = Volume of distribution at steady state in Beagle dog at 3 mg/kg, po and 0.3 mg/kg, iv; format: ADME, organism-based, Canis lupus familiaris; settings: in vivo, read-out: Vdss; in short: as §1
[13] = target: T2, Sphingosine 1-phosphate receptor 1; experiment: Displacement of [33P]S1P from human recombinant S1P1 receptor expressed in HEK cells by scintillation counting; format: cell-based, HEK293; settings: read-out: IC50
In short: (§5)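 33P-S1P binding to membranes of recombinant receptor-expressing cells. IC50 reported as the geometric mean of independent experiments, with the geometric standard deviation.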

[14] = target: T4, Sphingosine 1-phosphate receptor 5; experiment: Agonist activity at human recombinant S1P5 receptor expressed in CHO cells by GTPgammaS binding assay; format: functional, cell-based
[15] = target: T3, Sphingosine 1-phosphate receptor 2; experiment: Displacement of [33P]S1P from human recombinant S1P2 receptor expressed in HEK cells by scintillation counting; format: cell-based, HEK293
Rattus norvegicus [16] = experiment: Immunomodulatory activity in normotensive Wistar rat assessed as change in circulating lymphocytes count at 10 mg/kg, po after 6 hrs relative to control; format: functional; in short: as §4
[17] = Intrinsic clearance in Beagle dog liver microsomes at 1 uM by LC-MS/MS analysis measured per mg of protein; format: ADME, Canis lupus familiaris, Microsome
[18] = Intrinsic clearance in Beagle dog hepatocytes at 1 uM by LC-MS/MS analysis measured per million cells; format: ADME, cell-based, Canis lupus familiaris, Liver, Hepatocyte
[19] = target: T2, Sphingosine 1-phosphate receptor 1; experiment: Agonist activity at human recombinant S1P1 receptor expressed in HEK cells by GTPgammaS binding assay; format: functional, cell-based, HEK293
In short: (§6)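 Membranes from cells expressing recombinant receptor. Buffer: 20 mM Hepes pH 7.4, 100 mM NaCl, 5 mM MgCl2, 0.1% fatty-acid-free BSA, 2.5% DMSO. GDP 1 µM for S1P1, 3 µM for S1P3. Compound preincubated with membranes 30 min at RT, then 50 pM 35S-GTPγS added for 1 h at RT. Bound label collected by filtration and counted. […] Values are geometric means of independent experiments.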

[20] = target: T5, Sphingosine 1-phosphate receptor 3 (Homo sapiens, UniProt Q99500); experiment: Displacement of [33P]S1P from human recombinant S1P3 receptor expressed in HEK cells by scintillation counting; format: cell-based, HEK293; settings: read-out: IC50; in short: as §5
Rattus norvegicus [21] = experiment: Immunomodulatory activity in normotensive Wistar rat assessed as change in circulating lymphocytes count at 10 mg/kg, po after 24 hrs relative to control; format: functional; in short: as §4
[22] = target: T5, Sphingosine 1-phosphate receptor 3; experiment: Agonist activity at human recombinant S1P3 receptor expressed in HEK cells by GTPgammaS binding assay; format: functional, HEK293; in short: as §6
[23] = Volume of distribution at steady state in Wistar rat at 3 mg/kg, po and 0.3 mg/kg, iv; format: ADME, organism-based; settings: in vivo, read-out: Vdss; in short: as §3
[24] = Cmax in Wistar rat at 3 mg/kg, po and 0.3 mg/kg, iv; format: ADME, organism-based; settings: in vivo; in short: as §3
[25] = Clearance in Wistar rat at 3 mg/kg, po and 0.3 mg/kg, iv; format: ADME, organism-based; settings: in vivo; in short: as §3
[26] = Cmax in Beagle dog at 3 mg/kg, po and 0.3 mg/kg, iv; format: ADME, organism-based, Canis lupus familiaris; settings: in vivo; in short: as §1
[27] = Half life in human administered as single ascending dose; format: ADME, organism-based; settings: in vivo
[28] = Intrinsic clearance in Wistar rat liver microsomes at 1 uM by LC-MS/MS analysis measured per mg of protein; format: ADME, Microsome
[29] = target: T6, Sphingosine 1-phosphate receptor 4 (Homo sapiens) (UniProt O95977); experiment: Agonist activity at human recombinant S1P4 receptor expressed in CHO cells at 10 uM by GTPgammaS binding assay relative to S1P; format: functional, cell-based; in short: as §2
T6 sequence (whole entry): T1 sequence (O95977 whole entry)

[30] = Bioavailability in Beagle dog at 3 mg/kg, po and 0.3 mg/kg, iv; format: ADME, organism-based, Canis lupus familiaris; settings: in vivo; in short: as §1
[31] = target: T5, Sphingosine 1-phosphate receptor 3; experiment: Agonist activity at human recombinant S1P3 receptor expressed in CHO cells by GTPgammaS binding assay; format: functional, cell-based
In short: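 Membranes from CHO cells expressing recombinant human receptor. Buffer 20 mM Hepes pH 7.4, 100 mM NaCl, 5 mM MgCl2, 0.1% fatty-acid-free BSA, 2.5% DMSO, GDP (1 uM for S1P1, 3 uM for S1P3), 50 pM 35S-GTPγS. Compound preincubated with membranes 30 min at room temperature, then 1 h with 35S-GTPγS. Reaction filtered and bound label counted. Specific binding is the 10 uM S1P signal minus the no-agonist signal. EC50 is the concentration giving 50% of specific binding; three independent assays.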

[32] = target: T4, Sphingosine 1-phosphate receptor 5; experiment: Displacement of [33P]S1P from human recombinant S1P5 receptor expressed in CHO cells by scintillation counting; format: cell-based
Canis familiaris = experiment: Immunomodulatory activity in Beagle dog assessed as decrease in circulating lymphocytes count at 5 mg/kg, po after 24 hrs; format: functional, organism-based; set-up: dose 5 mg/kg; settings: Canis lupus familiaris
[33] = Half life in Beagle dog at 3 mg/kg, po and 0.3 mg/kg, iv; format: ADME, organism-based, Canis lupus familiaris; settings: in vivo; in short: as §1

T4 sequence (Q9H228 whole entry): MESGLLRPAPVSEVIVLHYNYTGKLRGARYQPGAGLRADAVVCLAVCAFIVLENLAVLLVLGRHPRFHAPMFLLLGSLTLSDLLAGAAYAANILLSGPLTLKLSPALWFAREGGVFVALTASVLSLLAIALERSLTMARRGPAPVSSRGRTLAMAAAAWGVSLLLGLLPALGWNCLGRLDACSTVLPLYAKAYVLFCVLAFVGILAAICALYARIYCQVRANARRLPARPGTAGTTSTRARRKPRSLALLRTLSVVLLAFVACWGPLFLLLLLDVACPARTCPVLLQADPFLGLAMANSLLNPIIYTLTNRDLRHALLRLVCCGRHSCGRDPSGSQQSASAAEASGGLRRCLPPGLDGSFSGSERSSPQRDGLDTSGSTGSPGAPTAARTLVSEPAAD
T2 sequence (P21453 whole entry): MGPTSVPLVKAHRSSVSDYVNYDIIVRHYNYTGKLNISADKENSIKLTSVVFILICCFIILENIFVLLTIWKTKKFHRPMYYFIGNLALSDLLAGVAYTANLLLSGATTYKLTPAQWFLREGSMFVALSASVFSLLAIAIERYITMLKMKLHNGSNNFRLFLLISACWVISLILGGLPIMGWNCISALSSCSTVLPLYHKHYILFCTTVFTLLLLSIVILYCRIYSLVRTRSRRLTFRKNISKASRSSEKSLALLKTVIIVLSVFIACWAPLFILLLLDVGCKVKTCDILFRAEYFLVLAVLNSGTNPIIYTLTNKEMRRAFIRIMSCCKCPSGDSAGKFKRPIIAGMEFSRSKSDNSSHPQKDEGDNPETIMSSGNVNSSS
T5 sequence (Q99500 whole entry): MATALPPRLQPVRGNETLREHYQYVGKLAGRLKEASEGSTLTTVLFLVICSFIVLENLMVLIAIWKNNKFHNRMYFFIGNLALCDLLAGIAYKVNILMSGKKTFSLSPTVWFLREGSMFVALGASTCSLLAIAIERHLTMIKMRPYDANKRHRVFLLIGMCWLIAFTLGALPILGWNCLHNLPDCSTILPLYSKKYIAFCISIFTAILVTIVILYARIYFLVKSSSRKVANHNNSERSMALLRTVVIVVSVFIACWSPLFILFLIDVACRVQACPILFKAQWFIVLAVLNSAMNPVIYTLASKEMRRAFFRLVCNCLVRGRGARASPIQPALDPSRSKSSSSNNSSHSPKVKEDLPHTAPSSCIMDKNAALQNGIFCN
T3 sequence (O95136 whole entry): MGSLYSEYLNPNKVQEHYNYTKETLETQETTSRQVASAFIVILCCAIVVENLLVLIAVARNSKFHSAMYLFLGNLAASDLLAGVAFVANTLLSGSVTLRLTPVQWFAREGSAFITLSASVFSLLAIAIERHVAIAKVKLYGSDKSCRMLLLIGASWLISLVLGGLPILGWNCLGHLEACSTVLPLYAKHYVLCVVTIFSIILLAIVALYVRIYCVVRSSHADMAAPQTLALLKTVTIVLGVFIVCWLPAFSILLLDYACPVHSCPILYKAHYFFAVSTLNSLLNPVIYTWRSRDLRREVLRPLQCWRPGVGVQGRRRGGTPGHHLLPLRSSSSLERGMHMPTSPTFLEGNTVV

CCC/N=C1\S/C(=C\c2ccc(OC[C@@H](O)CO)c(Cl)c2)C(=O)N1c1ccccc1C
EC50 [1]: 1110 nM
EC50 [2]: 9.1 nM
clearance [3]: 1.3 mL/min/kg
EC50 [4]: > 10000 nM
IC50 [5]: 1960 nM
microsomal CLint at 1 µM [6]: 4 µL/min/mg
Activity [7]: 42%
bioavailability [8]: 35%
Activity (Rattus norvegicus [9]): -65%
hepatocyte CLint at 1 µM [10]: 3.7 µL/min/1e6 cells
half-life [11]: 1.3 h
Vd [12]: 0.9 L/kg
IC50 [13]: 6 nM
EC50 [14]: 59.1 nM
IC50 [15]: > 10000 nM
Activity (Rattus norvegicus [16]): -63%
microsomal CLint at 1 µM [17]: 7 µL/min/mg
hepatocyte CLint at 1 µM [18]: 1 µL/min/1e6 cells
EC50 [19]: 5.7 nM
IC50 [20]: 2070 nM
Activity (Rattus norvegicus [21]): -18%
EC50 [22]: 105 nM
Vd [23]: 3.3 L/kg
Cmax [24]: 409 ng/mL
clearance [25]: 25 mL/min/kg
Cmax [26]: 1360 ng/mL
half-life [27]: 22 h
microsomal CLint at 1 µM [28]: 56 µL/min/mg
Activity [29]: 18%
bioavailability [30]: 69%
EC50 [31]: 123 nM
IC50 [32]: 142 nM
Activity (Canis familiaris): Active
half-life [33]: 10 h
